How the values were obtained:
[1] = molecular target: Serine/threonine-protein kinase MARK2 (Homo sapiens) (UniProt Q7KZI7); assay: Inhibition of human MARK2 assessed as remaining activity at 1 uM by ATP-competition binding assay relative to control
Summary of the method: (§1)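 Single-point profiling at 1μM in an ATP-site-dependent competition binding assay across a panel of 395 human kinases, including mutant forms. The read-out is kinase binding signal in the presence of test agent, expressed as inhibition relative to the control signal. This screen assessed noncovalent binding interactions.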

[2] = molecular target: Serine/threonine-protein kinase SIK1 (Homo sapiens) (UniProt P57059); assay: Inhibition of human SIK assessed as remaining activity at 1 uM by ATP-competition binding assay relative to control
Serine/threonine-protein kinase SIK1 (Homo sapiens), sequence (P57059 whole entry): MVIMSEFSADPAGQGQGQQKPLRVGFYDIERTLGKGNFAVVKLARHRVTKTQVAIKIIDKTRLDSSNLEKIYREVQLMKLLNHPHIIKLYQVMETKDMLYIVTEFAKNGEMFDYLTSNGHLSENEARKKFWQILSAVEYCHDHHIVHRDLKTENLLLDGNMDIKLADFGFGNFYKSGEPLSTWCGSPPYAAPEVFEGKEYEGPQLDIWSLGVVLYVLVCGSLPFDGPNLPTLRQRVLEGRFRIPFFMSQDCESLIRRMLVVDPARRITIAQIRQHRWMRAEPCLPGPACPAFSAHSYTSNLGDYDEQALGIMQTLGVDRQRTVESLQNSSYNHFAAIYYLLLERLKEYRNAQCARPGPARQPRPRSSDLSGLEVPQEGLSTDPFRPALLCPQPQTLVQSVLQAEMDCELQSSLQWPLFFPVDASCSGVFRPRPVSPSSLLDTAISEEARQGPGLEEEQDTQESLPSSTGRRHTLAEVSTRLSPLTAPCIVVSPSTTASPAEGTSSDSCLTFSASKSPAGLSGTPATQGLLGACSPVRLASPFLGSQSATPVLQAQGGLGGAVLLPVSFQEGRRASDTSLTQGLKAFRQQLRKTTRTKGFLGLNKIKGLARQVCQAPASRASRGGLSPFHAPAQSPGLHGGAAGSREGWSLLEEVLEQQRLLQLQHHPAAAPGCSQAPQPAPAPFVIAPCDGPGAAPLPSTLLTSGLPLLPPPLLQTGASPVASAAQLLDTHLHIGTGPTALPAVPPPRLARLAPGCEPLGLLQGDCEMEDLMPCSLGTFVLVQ
Summary of the method: (§2)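 Single-concentration (1 μM) screen in an ATP-site-dependent competition binding assay (KINOMEscan, outsourced) covering 395 human kinases, mutants included. Non-covalent binding was read as the remaining signal relative to the control signal.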

[3] = system: Mast/stem cell growth factor receptor Kit (Homo sapiens), P10721 [D816V]; assay: Inhibition of human KIT D816V mutant assessed as remaining activity at 1 uM by ATP-competition binding assay relative to control; summary of the method: as §1
Mast/stem cell growth factor receptor Kit (Homo sapiens), P10721 [D816V], sequence (P10721 whole entry D816V): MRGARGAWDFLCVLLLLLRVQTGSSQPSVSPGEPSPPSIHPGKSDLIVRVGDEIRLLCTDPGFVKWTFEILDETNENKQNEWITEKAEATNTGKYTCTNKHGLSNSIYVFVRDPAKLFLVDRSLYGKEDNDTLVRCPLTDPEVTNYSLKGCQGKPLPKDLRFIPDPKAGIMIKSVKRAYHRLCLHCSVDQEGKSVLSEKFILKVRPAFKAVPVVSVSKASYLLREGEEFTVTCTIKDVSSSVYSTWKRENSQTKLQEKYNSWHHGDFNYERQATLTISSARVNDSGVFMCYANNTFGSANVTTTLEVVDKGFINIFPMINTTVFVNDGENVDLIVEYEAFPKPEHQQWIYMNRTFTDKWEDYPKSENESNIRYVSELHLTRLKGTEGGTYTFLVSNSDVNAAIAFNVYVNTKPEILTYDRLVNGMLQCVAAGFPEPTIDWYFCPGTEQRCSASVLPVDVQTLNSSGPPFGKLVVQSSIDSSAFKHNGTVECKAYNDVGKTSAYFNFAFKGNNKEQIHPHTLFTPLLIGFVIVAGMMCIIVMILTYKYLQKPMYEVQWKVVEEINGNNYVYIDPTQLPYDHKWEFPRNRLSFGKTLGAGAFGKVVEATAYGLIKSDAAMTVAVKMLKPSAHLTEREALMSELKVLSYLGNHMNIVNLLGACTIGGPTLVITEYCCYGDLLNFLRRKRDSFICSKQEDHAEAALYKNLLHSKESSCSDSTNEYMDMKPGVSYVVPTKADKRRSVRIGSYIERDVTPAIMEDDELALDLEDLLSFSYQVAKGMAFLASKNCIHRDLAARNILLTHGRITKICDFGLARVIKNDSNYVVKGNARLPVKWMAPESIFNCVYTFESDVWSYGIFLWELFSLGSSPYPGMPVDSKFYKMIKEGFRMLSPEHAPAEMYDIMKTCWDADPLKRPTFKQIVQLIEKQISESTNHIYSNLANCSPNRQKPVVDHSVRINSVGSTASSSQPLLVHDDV

[4] = molecular target: Calcium/calmodulin-dependent protein kinase type 1G (Homo sapiens) (UniProt Q96NX5); assay: Inhibition of human CAMK1G assessed as remaining activity at 1 uM by ATP-competition binding assay relative to control
Summary of the method: (§3)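 KINOMEscan ATP-site-dependent competition binding panel of 395 human kinases, with compound tested at 1 μM. Binding is reported as remaining signal relative to control.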

[5] = In vivo inhibition of BCR signaling in female […] mouse assessed as B-cell function at 25 mg/kg, po administered for 24 hrs and measured after stimulation with anti-IgM for 18 h by flow cytometry analysis relative to control; format: functional, Splenocyte; parameters: scale not given: the % may be the effect or the level left
Summary of the method: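 Female C57BL/6 mice (5/group) received vehicle or 25 mg/kg drug by oral gavage at time zero, with spleens taken at time points from 3 to 24 h. Splenocytes were stimulated ex vivo with goat anti-mouse IgM at 10μg/mL for 18 h at 37°C in 5% CO2, then Fc-blocked and stained for CD19 plus CD69, CD86 or phospho-S6(S235/236), with 7-AAD to exclude dead cells. Read-out was flow cytometry on >5,000 gated CD19+ cells, compared with vehicle.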

[6] = molecular target: cAMP-dependent protein kinase catalytic subunit beta (Homo sapiens) (UniProt P22694); assay: Inhibition of human PKAC-beta assessed as remaining activity at 1 uM by ATP-competition binding assay relative to control; summary of the method: as §2
[7] = molecular target: RAC-beta serine/threonine-protein kinase (Homo sapiens) (UniProt P31751); assay: Inhibition of human AKT2 assessed as remaining activity at 1 uM by ATP-competition binding assay relative to control; summary of the method: as §3
[8] = molecular target: Casein kinase II subunit alpha (Homo sapiens) (UniProt P68400); assay: Inhibition of human CSNK2A1 assessed as remaining activity at 1 uM by ATP-competition binding assay relative to control; summary of the method: as §3
Casein kinase II subunit alpha (Homo sapiens), sequence (P68400 whole entry, looked up): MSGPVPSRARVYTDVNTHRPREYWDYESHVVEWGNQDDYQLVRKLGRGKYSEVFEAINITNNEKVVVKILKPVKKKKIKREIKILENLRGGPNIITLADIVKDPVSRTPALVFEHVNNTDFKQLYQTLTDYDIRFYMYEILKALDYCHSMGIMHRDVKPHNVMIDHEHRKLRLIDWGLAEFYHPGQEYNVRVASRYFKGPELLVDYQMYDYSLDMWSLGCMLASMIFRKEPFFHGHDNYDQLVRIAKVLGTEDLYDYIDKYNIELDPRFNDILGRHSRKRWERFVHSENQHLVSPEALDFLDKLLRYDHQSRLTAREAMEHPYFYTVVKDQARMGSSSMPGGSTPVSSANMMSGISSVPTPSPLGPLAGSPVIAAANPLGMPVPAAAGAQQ

[9] = molecular target: Hepatocyte growth factor receptor (Homo sapiens) (UniProt P08581); assay: Inhibition of human MET assessed as remaining activity at 1 uM by ATP-competition binding assay relative to control; summary of the method: as §1
[10] = molecular target: Mast/stem cell growth factor receptor Kit (Homo sapiens) (UniProt P10721); assay: Inhibition of human KIT assessed as remaining activity at 1 uM by ATP-competition binding assay relative to control; summary of the method: as §1
[11] = molecular target: Tyrosine-protein kinase Fes/Fps (Homo sapiens) (UniProt P07332); assay: Inhibition of human FES assessed as remaining activity at 1 uM by ATP-competition binding assay relative to control; summary of the method: as §1
Tyrosine-protein kinase Fes/Fps (Homo sapiens), sequence (P07332 whole entry): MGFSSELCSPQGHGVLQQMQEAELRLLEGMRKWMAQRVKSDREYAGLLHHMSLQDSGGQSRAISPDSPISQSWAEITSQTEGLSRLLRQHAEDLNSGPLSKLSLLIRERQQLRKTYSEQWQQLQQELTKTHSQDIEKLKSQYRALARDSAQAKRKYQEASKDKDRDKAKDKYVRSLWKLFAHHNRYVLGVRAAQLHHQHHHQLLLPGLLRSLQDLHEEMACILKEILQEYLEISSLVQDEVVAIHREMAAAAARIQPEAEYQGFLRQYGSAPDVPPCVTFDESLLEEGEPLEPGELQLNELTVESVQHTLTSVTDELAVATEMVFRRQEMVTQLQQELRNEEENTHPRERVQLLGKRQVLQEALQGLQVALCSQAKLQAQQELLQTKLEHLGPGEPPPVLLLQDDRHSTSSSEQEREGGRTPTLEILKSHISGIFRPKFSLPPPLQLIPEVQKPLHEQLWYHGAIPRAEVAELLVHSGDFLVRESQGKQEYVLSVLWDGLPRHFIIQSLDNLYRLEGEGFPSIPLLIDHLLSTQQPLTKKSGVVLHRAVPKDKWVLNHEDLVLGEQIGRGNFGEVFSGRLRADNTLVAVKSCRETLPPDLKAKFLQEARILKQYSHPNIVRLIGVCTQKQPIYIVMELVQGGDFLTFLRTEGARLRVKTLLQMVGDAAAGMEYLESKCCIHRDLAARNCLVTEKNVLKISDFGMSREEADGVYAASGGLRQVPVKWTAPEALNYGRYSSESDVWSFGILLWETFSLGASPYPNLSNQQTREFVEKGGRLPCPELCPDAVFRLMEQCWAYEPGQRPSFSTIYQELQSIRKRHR

[12] = molecular target: Tyrosine-protein kinase CSK (Homo sapiens) (UniProt P41240); assay: Inhibition of human CSK assessed as remaining activity at 1 uM by ATP-competition binding assay relative to control; summary of the method: as §3
[13] = molecular target: Casein kinase I isoform gamma-3 (Homo sapiens) (UniProt Q9Y6M4); assay: Inhibition of human CSNK1G3 assessed as remaining activity at 1 uM by ATP-competition binding assay relative to control; summary of the method: as §3
[14] = molecular target: Serine/threonine-protein kinase N2 (Homo sapiens) (UniProt Q16513); assay: Inhibition of human PKN2 assessed as remaining activity at 1 uM by ATP-competition binding assay relative to control; summary of the method: as §2
[15] = molecular target: SRSF protein kinase 2 (Homo sapiens) (UniProt P78362); assay: Inhibition of human SRPK2 assessed as remaining activity at 1 uM by ATP-competition binding assay relative to control; summary of the method: as §2
[16] = molecular target: Ephrin type-A receptor 1 (Homo sapiens) (UniProt P21709); assay: Inhibition of human EPHA1 assessed as remaining activity at 1 uM by ATP-competition binding assay relative to control; summary of the method: as §3
[17] = molecular target: Serine/threonine-protein kinase PLK4 (Homo sapiens) (UniProt O00444); assay: Inhibition of human PLK4 assessed as remaining activity at 1 uM by ATP-competition binding assay relative to control; summary of the method: as §2
[18] = system: Hepatocyte growth factor receptor (Homo sapiens), P08581 [M1250T]; assay: Inhibition of human MET M1250T mutant assessed as remaining activity at 1 uM by ATP-competition binding assay relative to control; summary of the method: as §1
[19] = Antitumor activity against human CLL mononuclear cells xenografted NSG mouse assessed as reduction in the phosphorylation of PLCgamma2 at 0.3 mg/ml preadministered with compound via drinking water and measured after 3 weeks by flow cytometry analysis relative to control; format: functional, CLL mononuclear cell; parameters: scale not given: the % may be the effect or the level left
Summary of the method: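 Primary CLL patient mononuclear cells (1 × 10^8 per mouse) engrafted into NSG mice on day 0 after busulfan priming on day −1. Vehicle or drug was given in drinking water from day −1. Mice were killed 3 weeks after engraftment; spleens homogenized, filtered and RBC-lysed; whole blood collected. Six patients, 2–5 mice per patient; paired t-test per patient.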

[20] = molecular target: Uncharacterized serine/threonine-protein kinase SBK3 (Homo sapiens) (UniProt P0C264); assay: Inhibition of human SgK110 assessed as remaining activity at 1 uM by ATP-competition binding assay relative to control; summary of the method: as §2
Uncharacterized serine/threonine-protein kinase SBK3 (Homo sapiens), sequence (P0C264 whole entry): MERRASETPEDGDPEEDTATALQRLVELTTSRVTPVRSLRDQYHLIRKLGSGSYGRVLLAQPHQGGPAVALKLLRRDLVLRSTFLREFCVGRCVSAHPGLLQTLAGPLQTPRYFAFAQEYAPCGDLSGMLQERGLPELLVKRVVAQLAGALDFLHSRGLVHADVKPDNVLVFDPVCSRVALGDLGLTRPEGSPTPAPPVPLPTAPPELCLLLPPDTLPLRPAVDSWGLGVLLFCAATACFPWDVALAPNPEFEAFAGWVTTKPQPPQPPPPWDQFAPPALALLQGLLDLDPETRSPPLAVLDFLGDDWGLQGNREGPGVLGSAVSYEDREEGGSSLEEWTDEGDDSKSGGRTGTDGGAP

[21] = system: Serine/threonine-protein kinase B-raf (Homo sapiens), P15056 [V600E]; assay: Inhibition of human BRAF V600E mutant assessed as remaining activity at 1 uM by ATP-competition binding assay relative to control; summary of the method: as §3
Serine/threonine-protein kinase B-raf (Homo sapiens), P15056 [V600E], sequence (P15056 whole entry V600E): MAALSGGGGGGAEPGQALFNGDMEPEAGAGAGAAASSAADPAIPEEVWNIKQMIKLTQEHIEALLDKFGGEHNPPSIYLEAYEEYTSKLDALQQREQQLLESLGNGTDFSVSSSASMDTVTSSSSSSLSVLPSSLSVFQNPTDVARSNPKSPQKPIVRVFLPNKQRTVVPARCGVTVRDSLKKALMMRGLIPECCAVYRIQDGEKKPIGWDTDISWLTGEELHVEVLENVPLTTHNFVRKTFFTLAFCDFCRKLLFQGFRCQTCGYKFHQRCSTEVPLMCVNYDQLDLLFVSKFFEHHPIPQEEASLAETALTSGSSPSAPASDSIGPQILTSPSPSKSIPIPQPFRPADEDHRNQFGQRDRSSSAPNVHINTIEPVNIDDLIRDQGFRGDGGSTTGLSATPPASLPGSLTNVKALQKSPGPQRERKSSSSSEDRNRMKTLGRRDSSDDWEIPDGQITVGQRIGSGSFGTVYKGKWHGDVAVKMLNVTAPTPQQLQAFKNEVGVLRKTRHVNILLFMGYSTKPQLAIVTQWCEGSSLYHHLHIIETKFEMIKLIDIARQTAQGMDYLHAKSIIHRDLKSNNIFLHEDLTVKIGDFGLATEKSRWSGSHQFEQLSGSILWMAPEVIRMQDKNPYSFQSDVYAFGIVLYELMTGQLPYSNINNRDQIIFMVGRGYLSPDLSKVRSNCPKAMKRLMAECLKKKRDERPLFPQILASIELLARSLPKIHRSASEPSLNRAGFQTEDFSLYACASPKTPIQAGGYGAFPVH

[22] = molecular target: cAMP-dependent protein kinase catalytic subunit alpha (Homo sapiens) (UniProt P17612); assay: Inhibition of human PKAC-alpha assessed as remaining activity at 1 uM by ATP-competition binding assay relative to control; summary of the method: as §2
[23] = molecular target: Serine/threonine-protein kinase MAK (Homo sapiens) (UniProt P20794); assay: Inhibition of human MAK assessed as remaining activity at 1 uM by ATP-competition binding assay relative to control; summary of the method: as §1
[24] = molecular target: Receptor tyrosine-protein kinase erbB-2 (Homo sapiens) (UniProt P04626); assay: Inhibition of human ERBB2 assessed as remaining activity at 1 uM by ATP-competition binding assay relative to control; summary of the method: as §1
[25] = molecular target: Calcium/calmodulin-dependent protein kinase type II subunit alpha (Homo sapiens) (UniProt Q9UQM7); assay: Inhibition of human CAMK2A assessed as remaining activity at 1 uM by ATP-competition binding assay relative to control; summary of the method: as §3
[26] = molecular target: Mitogen-activated protein kinase kinase kinase 13 (Homo sapiens) (UniProt O43283); assay: Inhibition of human LZK assessed as remaining activity at 1 uM by ATP-competition binding assay relative to control; summary of the method: as §1
Mitogen-activated protein kinase kinase kinase 13 (Homo sapiens), sequence (O43283 whole entry): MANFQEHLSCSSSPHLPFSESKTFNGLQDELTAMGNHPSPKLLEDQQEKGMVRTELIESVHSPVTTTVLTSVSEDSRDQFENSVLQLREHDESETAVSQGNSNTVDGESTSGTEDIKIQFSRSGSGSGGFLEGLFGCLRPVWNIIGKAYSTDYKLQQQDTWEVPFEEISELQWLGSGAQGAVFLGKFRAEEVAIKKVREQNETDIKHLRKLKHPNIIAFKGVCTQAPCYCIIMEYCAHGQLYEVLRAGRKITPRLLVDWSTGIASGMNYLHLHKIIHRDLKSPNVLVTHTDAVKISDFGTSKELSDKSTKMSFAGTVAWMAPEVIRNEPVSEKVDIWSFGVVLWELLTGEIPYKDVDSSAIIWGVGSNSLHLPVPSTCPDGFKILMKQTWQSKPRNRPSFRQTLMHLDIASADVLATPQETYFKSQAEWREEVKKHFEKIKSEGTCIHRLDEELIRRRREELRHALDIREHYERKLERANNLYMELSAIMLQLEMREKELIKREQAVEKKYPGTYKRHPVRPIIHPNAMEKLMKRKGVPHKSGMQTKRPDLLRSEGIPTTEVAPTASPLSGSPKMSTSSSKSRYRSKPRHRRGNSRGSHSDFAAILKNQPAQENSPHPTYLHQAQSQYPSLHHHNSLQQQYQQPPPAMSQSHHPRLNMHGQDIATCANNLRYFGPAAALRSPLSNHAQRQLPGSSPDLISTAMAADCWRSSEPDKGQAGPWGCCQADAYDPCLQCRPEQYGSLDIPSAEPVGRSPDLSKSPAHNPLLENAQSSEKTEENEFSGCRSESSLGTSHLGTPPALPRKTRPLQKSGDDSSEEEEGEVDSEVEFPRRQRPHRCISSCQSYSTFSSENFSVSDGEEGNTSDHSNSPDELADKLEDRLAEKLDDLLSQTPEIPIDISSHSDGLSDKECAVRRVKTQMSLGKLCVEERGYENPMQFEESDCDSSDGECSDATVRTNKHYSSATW

Q: Which Activity [1] does the source give for `CC#CC(=O)N1CCC[C@H]1c1nc(-c2ccc(C(=O)Nc3ccccn3)cc2)c2c(N)nccn12` [ACALABRUTINIB] here?
A: 59%

Q: What about the Activity [2] of the same compound?
A: 88%

Q: And the Activity [3]?
A: 83%

Q: What about the Activity [4] of the same compound?
A: 95%

Q: And the Activity [5]?
A: ~70%

Q: What about the Activity [6] of the same compound?
A: 88%

Q: And the Activity [7]?
A: 100%

Q: And the Activity [8]?
A: 54%

Q: And the Activity [9]?
A: 91%

Q: What about the Activity [10] of the same compound?
A: 84%

Q: And the Activity [11]?
A: 100%

Q: What about the Activity [12] of the same compound?
A: 86%

Q: And the Activity [13]?
A: 100%

Q: What about the Activity [14] of the same compound?
A: 86%

Q: What about the Activity [15] of the same compound?
A: 85%

Q: And the Activity [16]?
A: 76%

Q: And the Activity [17]?
A: 80%

Q: And the Activity [18]?
A: 90%

Q: And the Activity [19]?
A: 68%

Q: And the Activity [20]?
A: 90%

Q: What about the Activity [21] of the same compound?
A: 44%

Q: What about the Activity [22] of the same compound?
A: 77%

Q: And the Activity [23]?
A: 90%

Q: What about the Activity [24] of the same compound?
A: 2.1%

Q: What about the Activity [25] of the same compound?
A: 90%

Q: What about the Activity [26] of the same compound?
A: 83%

Source: ChEMBL document CHEMBL5678815 (Clin Cancer Res, 2017)
